Measured values published in ChEMBL document CHEMBL5705899 (Biochem J, 2014).
The source made the active and inactive calls. The rule behind the calls is not given here.

What was measured:
[1] = target: Serine/threonine-protein kinase mTOR (Homo sapiens) (UniProt P42345); assay: Inhibition of mTOR in human U2OS cells expressing FLAG-tagged SGK3 assessed as reduction in 4EBP1 phosphorylation T37/T46 residues at 0.1 uM 1 hr by immunoblot analysis; type: cell-based
Summary of the method: (§1)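 Doxycycline-induced FLAG-SGK3 U2OS Flp-In cells exposed to 0.1 μM mTOR inhibitor for 1 h. Clarified lysates immunoblotted for 4EBP1 phosphosites (Thr37/Thr46, Ser65), ECL film detection.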

[2] = target: Serine/threonine-protein kinase mTOR (Homo sapiens) (UniProt P42345); assay: Inhibition of mTOR in human U2OS cells expressing FLAG-tagged SGK3 assessed as reduction in 4EBP1 phosphorylation S65 residues at 0.1 uM 1 hr by immunoblot analysis; type: cell-based; summary of the method: as §1
U2OS [3] = assay: Inhibition of PI3K in human U2OS cells expressing FLAG-tagged SGK3 assessed as reduction in AKT phosphorylation T308 residues at 0.01 to 0.5 uM 1 hr by immunoblot analysis; type: cell-based; details: dose 0.01-0.5 µM
Summary of the method: (§2)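 FLAG-SGK3 U2OS Flp-In cells (doxycycline-induced) treated for 1 h with class I PI3K inhibitor, 0.5 μM or a dose series as indicated. Lysed in phosphatase-inhibitor buffer, clarified at 16000 g for 10 min at 4°C, Bradford-normalized. Akt, PRAS40 and 4EBP1 phosphosites were read by immunoblot, and SGK3 sites on anti-FLAG immunoprecipitates, with ECL film detection.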

U2OS [4] = assay: Inhibition of PI3K in human U2OS cells expressing FLAG-tagged SGK3 assessed as reduction in AKT phosphorylation S473 residues at 0.01 to 0.5 uM 1 hr by immunoblot analysis; type: cell-based; details: dose 0.01-0.5 µM; summary of the method: as §2
U2OS [5] = assay: Inhibition of PI3K in human U2OS cells expressing FLAG-tagged SGK3 assessed as reduction in PRAS40 phosphorylation T246 residues at 0.01 to 0.5 uM 1 hr by immunoblot analysis; type: cell-based; details: dose 0.01-0.5 µM; summary of the method: as §2
U2OS [6] = assay: Inhibition of PI3K in human U2OS cells expressing FLAG-tagged SGK3 assessed as reduction in 4EBP1 phosphorylation T37/T46 residues at 0.01 to 0.5 uM 1 hr by immunoblot analysis; type: cell-based; details: dose 0.01-0.5 µM; summary of the method: as §2
U2OS [7] = assay: Inhibition of PI3K in human U2OS cells expressing FLAG-tagged SGK3 assessed as reduction in 4EBP1 phosphorylation S65 residues at 0.01 to 0.5 uM 1 hr by immunoblot analysis; type: cell-based; details: dose 0.01-0.5 µM; summary of the method: as §2
[8] = target: Phosphatidylinositol 3-kinase catalytic subunit type 3 (Homo sapiens) (UniProt Q8NEB9); assay: Inhibition of Vps34 in human U2OS cells expressing GFP-2xFYVEHrs assessed as reduction in PtdIns(3)P level in endosome at 0.5 uM incubated for 1 hr by Alexa Fluor 488 staining based fluorescence microscopic analysis relative to control
Chain of Phosphatidylinositol 3-kinase catalytic subunit type 3 (Homo sapiens) (Q8NEB9 whole entry): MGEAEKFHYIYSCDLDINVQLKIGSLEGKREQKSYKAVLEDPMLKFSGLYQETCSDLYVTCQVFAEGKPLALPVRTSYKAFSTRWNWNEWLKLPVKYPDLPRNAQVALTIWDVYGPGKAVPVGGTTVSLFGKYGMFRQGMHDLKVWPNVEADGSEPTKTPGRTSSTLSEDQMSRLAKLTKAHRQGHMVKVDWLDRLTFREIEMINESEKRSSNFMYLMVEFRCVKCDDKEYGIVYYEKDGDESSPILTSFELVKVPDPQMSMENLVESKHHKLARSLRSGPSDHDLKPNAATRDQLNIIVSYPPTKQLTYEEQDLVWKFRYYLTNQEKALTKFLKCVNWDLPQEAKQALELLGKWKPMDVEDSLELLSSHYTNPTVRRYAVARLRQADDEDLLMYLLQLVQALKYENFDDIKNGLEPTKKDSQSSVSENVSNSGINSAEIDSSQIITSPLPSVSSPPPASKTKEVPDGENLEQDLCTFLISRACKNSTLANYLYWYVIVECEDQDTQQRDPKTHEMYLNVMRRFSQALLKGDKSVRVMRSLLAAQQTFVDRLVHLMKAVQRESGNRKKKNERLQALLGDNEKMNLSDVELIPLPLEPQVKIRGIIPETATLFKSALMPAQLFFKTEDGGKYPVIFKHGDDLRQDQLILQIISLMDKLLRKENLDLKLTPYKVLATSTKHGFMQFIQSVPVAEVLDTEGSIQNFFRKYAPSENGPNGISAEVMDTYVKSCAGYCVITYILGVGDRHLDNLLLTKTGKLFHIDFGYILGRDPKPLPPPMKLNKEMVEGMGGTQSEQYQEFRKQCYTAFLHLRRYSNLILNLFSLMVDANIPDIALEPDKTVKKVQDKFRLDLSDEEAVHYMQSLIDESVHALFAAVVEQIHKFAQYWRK
Summary of the method: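 U2OS clone with low stable expression of lentiviral GFP–2×FYVEHrs; 1 h inhibitor exposure. Permeabilized by a freeze–thaw in liquid nitrogen, then fixed in 4% paraformaldehyde, stained with anti-GFP plus Alexa Fluor 488 secondary and DAPI. Ten random fields of 20–25 cells each; fluorescence per cell (field total/cell count) expressed relative to DMSO, mean±S.D.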

U2OS [9] = assay: Inhibition of PI3K in human U2OS cells expressing GFP-PHAkt1 assessed as reduction in IGF-stimulated PtdIns(3,4,5)P3/PtdIns(3,4)P2 level in endosome at 0.5 uM pre incubated for 1 hr followed by IGF stimulation and measured after 15 mins by Alexa Fluor 488 staining based fluorescence microscopic analysis; type: subcellular; details: time 1.25 hrs
[10] = target: Phosphatidylinositol 3-kinase catalytic subunit type 3 (Homo sapiens) (UniProt Q8NEB9); assay: Inhibition of Vps34 in human U2OS cells expressing C-terminal tagged-SGK3 assessed as reduction in SGK3 level in endosome at 0.5 uM incubated for 1 hr by Alexa Fluor 594 staining based fluorescence microscopic analysis; type: subcellular
U2OS [11] = assay: Inhibition of PI3K in human U2OS cells expressing FLAG-tagged SGK3 assessed as reduction in SGK3 phosphorylation at T320 residues 0.5 uM after 1 hr by immunoblot analysis; type: cell-based; summary of the method: as §2
U2OS [12] = assay: Inhibition of PI3K in human U2OS cells expressing FLAG-tagged SGK3 assessed as reduction in SGK3 phosphorylation at S486 residues 0.5 uM after 1 hr by immunoblot analysis; type: cell-based; summary of the method: as §2
U2OS [13] = assay: Inhibition of PI3K in human U2OS cells expressing FLAG-tagged SGK3 assessed as reduction in AKT phosphorylation T308 residues at 0.5 uM 1 hr by immunoblot analysis; type: cell-based; summary of the method: as §2
U2OS [14] = assay: Inhibition of PI3K in human U2OS cells expressing FLAG-tagged SGK3 assessed as reduction in AKT phosphorylation S473 residues at 0.5 uM 1 hr by immunoblot analysis; type: cell-based; summary of the method: as §2
U2OS [15] = assay: Inhibition of PI3K in human U2OS cells expressing FLAG-tagged SGK3 assessed as reduction in PRAS40 phosphorylation T246 residues at 0.5 uM 1 hr by immunoblot analysis; type: cell-based; summary of the method: as §2
U2OS [16] = assay: Inhibition of PI3K in human U2OS cells expressing FLAG-tagged SGK3 assessed as reduction in 4EBP1 phosphorylation T37/T46 residues at 0.5 uM 1 hr by immunoblot analysis; type: cell-based; summary of the method: as §2
U2OS [17] = assay: Inhibition of PI3K in human U2OS cells expressing FLAG-tagged SGK3 assessed as reduction in 4EBP1 phosphorylation S65 residues at 0.5 uM 1 hr by immunoblot analysis; type: cell-based; summary of the method: as §2
U2OS [18] = assay: Inhibition of PI3K in human U2OS cells expressing FLAG-tagged SGK3 assessed as reduction in SGK3 activity at 0.5 uM using cross peptide as substrate incubated for 1 to 2 mins in presence of [gamma-32P]-ATP by radioactive assay; type: cell-based; details: time 1-2 min
U2OS [19] = assay: Inhibition of PI3K in human U2OS cells expressing FLAG-tagged SGK3 assessed as reduction in SGK3 phosphorylation at T320 residues 0.5 uM after 1 to 2 mins by immunoblot analysis; type: cell-based; details: time 1-2 min
U2OS [20] = assay: Inhibition of PI3K in human U2OS cells expressing FLAG-tagged SGK3 assessed as reduction in SGK3 phosphorylation at S486 residues 0.5 uM after 1 to 2 mins by immunoblot analysis; type: cell-based; details: time 1-2 min
U2OS [21] = assay: Inhibition of PI3K in human U2OS cells expressing FLAG-tagged SGK3 assessed as reduction in NDRG1 phosphorylation at T346 residues at 0.5 uM 1 hr by immunoblot analysis; type: cell-based
[22] = target: T1, 3-phosphoinositide-dependent protein kinase 1 (Homo sapiens) (UniProt O15530); assay: Inhibition of PDK1 in human U2OS cells expressing FLAG-tagged SGK3 assessed as reduction in SGK3 phosphorylation at T320 residues at 1 uM after 1 hr by immunoblot analysis; type: cell-based
T1 sequence (whole entry): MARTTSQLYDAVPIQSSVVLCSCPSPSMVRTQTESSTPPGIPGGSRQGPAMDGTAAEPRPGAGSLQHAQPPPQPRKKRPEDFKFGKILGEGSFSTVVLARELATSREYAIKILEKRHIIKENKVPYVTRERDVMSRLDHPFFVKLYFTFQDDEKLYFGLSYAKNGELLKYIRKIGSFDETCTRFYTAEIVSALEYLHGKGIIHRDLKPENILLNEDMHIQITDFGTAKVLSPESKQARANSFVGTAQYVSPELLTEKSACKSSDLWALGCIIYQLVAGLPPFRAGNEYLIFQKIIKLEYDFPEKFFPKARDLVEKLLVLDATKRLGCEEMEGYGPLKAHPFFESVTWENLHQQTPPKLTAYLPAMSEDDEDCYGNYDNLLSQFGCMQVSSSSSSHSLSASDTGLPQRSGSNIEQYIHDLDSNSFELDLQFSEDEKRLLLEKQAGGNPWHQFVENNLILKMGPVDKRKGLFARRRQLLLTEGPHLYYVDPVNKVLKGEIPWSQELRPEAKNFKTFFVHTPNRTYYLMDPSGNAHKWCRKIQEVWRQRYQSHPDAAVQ
Summary of the method: (§3)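 U2OS Flp-In cells with doxycycline-induced (0.01 mg/ml, 24 h) full-length SGK3 carrying a C-terminal FLAG tag; treated with 1 μM inhibitor for 1 h. Lysis, anti-FLAG immunoprecipitation, washes (high-salt lysis buffer, lysis buffer, 50 mM Tris pH 7.5/0.1 mM EGTA). IP kinase assay: 30 μM Crosstide, 0.1 mM [γ-32P]ATP, 10 mM Mg acetate, 30 min. Phosphosites then immunoblotted, ECL. Triplicate reactions.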

[23] = target: T1, 3-phosphoinositide-dependent protein kinase 1 (Homo sapiens); assay: Inhibition of PDK1 in human U2OS cells expressing FLAG-tagged SGK3 assessed as reduction in SGK3 phosphorylation at S486 residues at 1 uM after 1 hr by immunoblot analysis; type: cell-based; summary of the method: as §3
[24] = target: T1, 3-phosphoinositide-dependent protein kinase 1 (Homo sapiens); assay: Inhibition of PDK1 in human U2OS cells expressing FLAG-tagged SGK3 assessed as reduction in SGK3 activity at 1 uM using cross peptide as substrate incubated for 30 mins in presence of [gamma-32P]-ATP by radioactive assay; type: cell-based; summary of the method: as §3

COc1ccc(-c2ccc3c(N4CCOC[C@@H]4C)nc(N4CCOC[C@@H]4C)nc3n2)cc1CO
inhibition [1]: Active | inhibition [2]: Active

Nc1cc(C(F)(F)F)c(-c2cc(N3CCOCC3)nc(N3CCOCC3)n2)cn1
inhibition (U2OS [3]): Active | inhibition (U2OS [4]): Active | inhibition (U2OS [5]): Active | inhibition (U2OS [6]): inactive | inhibition (U2OS [7]): inactive

CS(=O)(=O)N1CCN(Cc2cc3nc(-c4cccc5[nH]ncc45)nc(N4CCOCC4)c3s2)CC1
inhibition [8]: inactive | inhibition (U2OS [9]): Active | inhibition [10]: inactive | inhibition (U2OS [11]): Active | inhibition (U2OS [12]): Active | inhibition (U2OS [13]): Active | inhibition (U2OS [14]): Active | inhibition (U2OS [15]): Active | inhibition (U2OS [16]): inactive | inhibition (U2OS [17]): inactive | inhibition (U2OS [18]): Active | inhibition (U2OS [19]): Active | inhibition (U2OS [20]): Active | inhibition (U2OS [21]): Active

CNc1nc(-c2ccc3c(N)n[nH]c3c2)cc(N2C[C@@H](C(=O)NC3CCCCC3)CC[C@H]2C)n1
inhibition [22]: Active | inhibition [23]: Active | inhibition [24]: Active
